Experimental data published in ChEMBL document CHEMBL1926577, “Novel 1,3,4-heterodiazole analogues: synthesis and in-vitro antitumor activity” (2012).

What was measured:
Type in all cases: functional
HL-60(TB) = test: Growth inhibition of human HL-60(TB) cells at 10 uM after 48 hrs by coulter counter method; details: HL-60, 48 h, read-out: GI
Method in brief: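 Single-dose screen on the NCI 60-line panel (leukemia subpanel). Compound is dissolved in DMSO and diluted in PBS, with final DMSO below 1%. Duplicate wells hold 6 × 10⁴ cells/ml at 37 °C, 5% CO₂, for 48 h. Cells are counted by Coulter counter after 10-fold saline dilution. Read-out is percent growth versus PBS/DMSO controls, expressed as % growth inhibition.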

NCI/ADR-RES = test: Growth inhibition of human NCI/ADR-RES cells at 10 uM after 48 hrs by coulter counter method; details: read-out: GI
Method in brief: (§1)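 NCI 60-cell-line panel, single dose. Compound dissolved first in DMSO, then diluted in phosphate-buffered saline so that every final dilution held under 1% DMSO. Duplicate wells received cells at 6 × 10⁴ cells/ml. Controls held PBS/DMSO at the same dilution. Plates were incubated 48 h at 37 °C under 5% CO₂. Cells were then diluted 10-fold in saline and counted on a Coulter counter, with counts corrected for the dilution. Results are given as percent growth inhibition.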

BT-549 = test: Growth inhibition of human BT549 cells at 10 uM after 48 hrs by coulter counter method; details: BT-549, 48 h, read-out: GI; method in brief: as §1
SN12C = test: Growth inhibition of human SN12C cells at 10 uM after 48 hrs by coulter counter method; details: read-out: GI; method in brief: as §1
UO-31 = test: Growth inhibition of human UO31 cells at 10 uM after 48 hrs by coulter counter method; details: UO-31, 48 h, read-out: GI; method in brief: as §1
UACC-257 = test: Growth inhibition of human UACC257 cells at 10 uM after 48 hrs by coulter counter method; details: UACC-257, 48 h, read-out: GI; method in brief: as §1
786-0 = test: Growth inhibition of human 786-0 cells at 10 uM after 48 hrs by coulter counter method; details: 786-0, 48 h, read-out: GI; method in brief: as §1
M14 = test: Growth inhibition of human M14 cells at 10 uM after 48 hrs by coulter counter method; details: M14, 48 h, read-out: GI; method in brief: as §1
UACC-62 = test: Growth inhibition of human UACC62 cells at 10 uM after 48 hrs by coulter counter method; details: UACC-62, 48 h, read-out: GI; method in brief: as §1
SK-MEL-5 = test: Growth inhibition of human SK-MEL-5 cells at 10 uM after 48 hrs by coulter counter method; details: SK-MEL-5, 48 h, read-out: GI; method in brief: as §1
A549 = test: Growth inhibition of human A549 cells at 10 uM after 48 hrs by coulter counter method; details: A549, 48 h, read-out: GI; method in brief: as §1
SK-MEL-28 = test: Growth inhibition of human SK-MEL-28 cells at 10 uM after 48 hrs by coulter counter method; details: SK-MEL-28, 48 h, read-out: GI; method in brief: as §1
HCT-116 = test: Growth inhibition of human HCT116 cells at 10 uM after 48 hrs by coulter counter method; details: HCT-116, 48 h, read-out: GI; method in brief: as §1
K562 = test: Growth inhibition of human K562 cells at 10 uM after 48 hrs by coulter counter method; details: K562, 48 h, read-out: GI; method in brief: as §1
HT-29 = test: Growth inhibition of human HT-29 cells at 10 uM after 48 hrs by coulter counter method; details: HT-29, 48 h, read-out: GI; method in brief: as §1
U-251 = test: Growth inhibition of human U251 cells at 10 uM after 48 hrs by coulter counter method; details: U-251, 48 h, read-out: GI; method in brief: as §1
LOX IMVI = test: Growth inhibition of human LOXIMVI cells at 10 uM after 48 hrs by coulter counter method; details: read-out: GI; method in brief: as §1
RPMI-8226 = test: Growth inhibition of human RPMI8226 cells at 10 uM after 48 hrs by coulter counter method; details: RPMI-8226, 48 h, read-out: GI; method in brief: as §1
NCI-H522 = test: Growth inhibition of human NCI-H522 cells at 10 uM after 48 hrs by coulter counter method; details: NCI-H522, 48 h, read-out: GI; method in brief: as §1
ACHN = test: Growth inhibition of human ACHN cells at 10 uM after 48 hrs by coulter counter method; details: read-out: GI; method in brief: as §1
SF-268 = test: Growth inhibition of human SF268 cells at 10 uM after 48 hrs by coulter counter method; details: SF-268, 48 h, read-out: GI; method in brief: as §1
MDA-MB-468 = test: Growth inhibition of human MDA-MB-468 cells at 10 uM after 48 hrs by coulter counter method; details: MDA-MB-468, 48 h, read-out: GI; method in brief: as §1
OVCAR-8 = test: Growth inhibition of human OVCAR8 cells at 10 uM after 48 hrs by coulter counter method; details: OVCAR-8, 48 h, read-out: GI; method in brief: as §1
A498 = test: Growth inhibition of human A498 cells at 10 uM after 48 hrs by coulter counter method; details: A498, 48 h, read-out: GI; method in brief: as §1
NCI-H23 = test: Growth inhibition of human NCI-H23 cells at 10 uM after 48 hrs by coulter counter method; details: NCI-H23, 48 h, read-out: GI; method in brief: as §1
SNB-19 = test: Growth inhibition of human SNB19 cells at 10 uM after 48 hrs by coulter counter method; details: SNB-19, 48 h, read-out: GI; method in brief: as §1
T47D = test: Growth inhibition of human T47D cells at 10 uM after 48 hrs by coulter counter method; details: read-out: GI; method in brief: as §1
SK-MEL-2 = test: Growth inhibition of human SK-MEL-2 cells at 10 uM after 48 hrs by coulter counter method; details: SK-MEL-2, 48 h, read-out: GI; method in brief: as §1
CCRF-CEM = test: Growth inhibition of human CCRF-CEM cells at 10 uM after 48 hrs by coulter counter method; details: read-out: GI; method in brief: as §1
PC-3 = test: Growth inhibition of human PC3 cells at 10 uM after 48 hrs by coulter counter method; details: PC-3, 48 h, read-out: GI; method in brief: as §1
MCF7 = test: Growth inhibition of human MCF7 cells at 10 uM after 48 hrs by coulter counter method; details: MCF7, 48 h, read-out: GI; method in brief: as §1
KM12 = test: Growth inhibition of human KM12 cells at 10 uM after 48 hrs by coulter counter method; details: KM12, 48 h, read-out: GI; method in brief: as §1
MOLT-4 = test: Growth inhibition of human MOLT4 cells at 10 uM after 48 hrs by coulter counter method; details: MOLT-4, 48 h, read-out: GI; method in brief: as §1
MDA-MB-435 = test: Growth inhibition of human MDA-MB-435 cells at 10 uM after 48 hrs by coulter counter method; details: MDA-MB-435, 48 h, read-out: GI; method in brief: as §1
NCI-H226 = test: Growth inhibition of human NCI-H226 cells at 10 uM after 48 hrs by coulter counter method; details: NCI-H226, 48 h, read-out: GI; method in brief: as §1
Malme-3M = test: Growth inhibition of human MALME-3M cells at 10 uM after 48 hrs by coulter counter method; details: read-out: GI; method in brief: as §1
HCT-15 = test: Growth inhibition of human HCT15 cells at 10 uM after 48 hrs by coulter counter method; details: HCT-15, 48 h, read-out: GI; method in brief: as §1
NCI-H322M = test: Growth inhibition of human NCI-H322M cells at 10 uM after 48 hrs by coulter counter method; details: read-out: GI; method in brief: as §1
SNB-75 = test: Growth inhibition of human SNB75 cells at 10 uM after 48 hrs by coulter counter method; details: SNB-75, 48 h, read-out: GI; method in brief: as §1
IGROV-1 = test: Growth inhibition of human IGROV1 cells at 10 uM after 48 hrs by coulter counter method; details: IGROV-1, 48 h, read-out: GI; method in brief: as §1
EKVX = test: Growth inhibition of human EKVX cells at 10 uM after 48 hrs by coulter counter method; details: read-out: GI; method in brief: as §1
SF-295 = test: Growth inhibition of human SF295 cells at 10 uM after 48 hrs by coulter counter method; details: SF-295, 48 h, read-out: GI; method in brief: as §1
TK-10 = test: Growth inhibition of human TK10 cells at 10 uM after 48 hrs by coulter counter method; details: TK-10, 48 h, read-out: GI; method in brief: as §1
SR = test: Growth inhibition of human SR cells at 10 uM after 48 hrs by coulter counter method; details: read-out: GI; method in brief: as §1
CAKI-1 = test: Growth inhibition of human Caki1 cells at 10 uM after 48 hrs by coulter counter method; details: CAKI-1, 48 h, read-out: GI; method in brief: as §1

NC1=CC(N)=NC2OC(c3ccccc3)=NN12 (stereo not given)
inhibition of growth at 10 µM (HL-60(TB)): 15.6% | inhibition of growth at 10 µM (NCI/ADR-RES): < 10% | inhibition of growth at 10 µM (BT-549): < 10% | inhibition of growth at 10 µM (SN12C): < 10% | inhibition of growth at 10 µM (UO-31): 27% | inhibition of growth at 10 µM (UACC-257): < 10% | inhibition of growth at 10 µM (786-0): < 10% | inhibition of growth at 10 µM (M14): < 10% | inhibition of growth at 10 µM (UACC-62): < 10% | inhibition of growth at 10 µM (SK-MEL-5): < 10% | inhibition of growth at 10 µM (A549): < 10% | inhibition of growth at 10 µM (SK-MEL-28): < 10% | inhibition of growth at 10 µM (HCT-116): < 10% | inhibition of growth at 10 µM (K562): < 10% | inhibition of growth at 10 µM (HT-29): < 10% | inhibition of growth at 10 µM (U-251): < 10% | inhibition of growth at 10 µM (LOX IMVI): < 10% | inhibition of growth at 10 µM (RPMI-8226): < 10% | inhibition of growth at 10 µM (NCI-H522): < 10% | inhibition of growth at 10 µM (ACHN): < 10% | inhibition of growth at 10 µM (SF-268): < 10% | inhibition of growth at 10 µM (MDA-MB-468): < 10% | inhibition of growth at 10 µM (OVCAR-8): < 10% | inhibition of growth at 10 µM (A498): < 10% | inhibition of growth at 10 µM (NCI-H23): < 10% | inhibition of growth at 10 µM (SNB-19): < 10% | inhibition of growth at 10 µM (T47D): < 10% | inhibition of growth at 10 µM (SK-MEL-2): < 10% | inhibition of growth at 10 µM (CCRF-CEM): < 10% | inhibition of growth at 10 µM (PC-3): < 10% | inhibition of growth at 10 µM (MCF7): < 10% | inhibition of growth at 10 µM (KM12): < 10% | inhibition of growth at 10 µM (MOLT-4): 10.4% | inhibition of growth at 10 µM (MDA-MB-435): < 10% | inhibition of growth at 10 µM (NCI-H226): < 10% | inhibition of growth at 10 µM (Malme-3M): < 10% | inhibition of growth at 10 µM (HCT-15): < 10% | inhibition of growth at 10 µM (NCI-H322M): < 10% | inhibition of growth at 10 µM (SNB-75): < 10% | inhibition of growth at 10 µM (IGROV-1): < 10% | inhibition of growth at 10 µM (EKVX): < 10% | inhibition of growth at 10 µM (SF-295): 15.6% | inhibition of growth at 10 µM (TK-10): < 10% | inhibition of growth at 10 µM (SR): 10.4% | inhibition of growth at 10 µM (CAKI-1): < 10%
